Reference: ChEMBL document CHEMBL5576140, “Computational Design of Pore-Forming Peptides with Potent Antimicrobial and Anticancer Activities” (J Med Chem, 2024)

Key:
[1] = Hemolytic activity against human RBC incubated for 1 hr by microplate reader analysis; assay type: toxicity, cell-based, Erythrocyte; conditions: red blood cells (erythrocytes)
Procedure, shortened: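 Human red blood cells exposed to peptides up to 50 μM; hemolysis measured, IC50 derived where reached.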

[2] = tested on: Staphylococcus aureus; assay: Antimicrobial activity against Staphylococcus aureus NE1506 harboring single transposon insertion mutation in V8 protease at 30 uM incubated for 18 hrs relative to control; assay type: functional
Procedure, shortened: (§1)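 CA-MRSA USA300 LAC derivative JE2 and single transposon insertion mutants derived from JE2, each lacking an extracellular protease gene, were exposed to peptides up to 30 μM. The read-out was percent growth inhibition. Peptides were dissolved in PBS, and tests were run in triplicate.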

[3] = tested on: Staphylococcus aureus; assay: Antimicrobial activity against Staphylococcus aureus NE163 harboring single transposon insertion mutation in aureolysin at 30 uM incubated for 18 hrs relative to control; assay type: functional; procedure, shortened: as §1
[4] = tested on: Staphylococcus aureus; assay: Antimicrobial activity against Staphylococcus aureus NE934 harboring single transposon insertion mutation in staphopain B at 30 uM incubated for 18 hrs relative to control; assay type: functional; procedure, shortened: as §1
[5] = Toxicity against reconstructed human skin model assessed as tissue viability at 50 uM incubated for 1 hr followed by compound washout measured after 42 hrs by MTT assay; assay type: tissue-based, Skin of body; conditions: read-out: Activity
Procedure, shortened: (§2)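 Reconstructed human epidermis with stratum corneum, per OECD TG 439 skin irritation guideline. Tissues exposed 1 h to peptide at 50 μM, then 42 h post-treatment incubation. Viability read by MTT. Controls were SDS and melittin.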

[6] = Toxicity against reconstructed human skin model assessed as irritation at 50 uM incubated for 1 hr followed by compound washout measured after 42 hrs by MTT assay; assay type: tissue-based, Skin of body; procedure, shortened: as §2
[7] = tested on: Staphylococcus aureus; assay: Antimicrobial activity against Staphylococcus aureus NE1740 harboring single transposon insertion mutation in staphopain A at 30 uM incubated for 18 hrs relative to control; assay type: functional; procedure, shortened: as §1
[8] = Stability in simulated pore POPC lipid bilayer membrane; assay type: physicochemical
Procedure, shortened: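 Coarse-grained MD with the "scaled" Martini force field, peptides in POPC membrane, 51 μs. Counts transmembrane peptides at 51 μs. Water beads within 2 nm vertically of membrane centre and peptide–peptide interaction energy averaged over 48–51 μs. Contacts (salt bridge or stacking) scored below 0.8 nm and called stable if present ≥50% of the time.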

[9] = tested on: Escherichia coli; assay: Antimicrobial activity against Escherichia coli TOP10 incubated for 24 hrs by broth microdilution assay; assay type: functional
[10] = tested on: Staphylococcus carnosus; assay: Antimicrobial activity against Staphylococcus carnosus CCM 4838T incubated for 24 hrs by broth microdilution assay; assay type: functional

Substance | IC50 at 1 h [1] | inhibition at 30 µM [2] | inhibition at 30 µM [3] | inhibition at 30 µM [4] | inhibition at 30 µM [7] | MIC [9] | also measured
H-KKKKLKKILKKLFQFINQLENQLQEIKQNK-NH2 | > 50 µM |  |  |  |  |  | 
H-KKKKLKKILKKLFQFIQQLDQQLQDIKQQK-NH2 | > 50 µM | < 45% | < 45% | < 45% | < 45% |  | viability at 1 h, 50 µM [5]: 100%; Activity [6]: Non-Toxic
H-KKKKLKKILKKLFSFISSLDSSLSDIKSSK-NH2 |  | < 45% | < 45% | < 45% | < 45% |  | Stability [8]: Stable
H-KKKKLKKILKKLWQWINQLDNQLQDIKQNK-NH2 | > 50 µM |  |  |  |  |  | 
H-KKKKLKKLLKKLFQFLNQLDNQLQDLKQNK-NH2 |  | < 45% | < 45% | < 45% | < 45% |  | 
H-KKKKLRRILRRLFQFINQLDNQLQDIKQNK-NH2 | 49 µM |  |  |  |  |  | 
H-KKKKMKKMMKKMFQFMNQMDNQMQDMKQNK-NH2 |  | < 45% | < 45% | < 45% | < 45% | > 50 µM | 
H-KKKKVKKVVKKVFQFVNQVDNQVQDVKQNK-NH2 |  | < 45% | < 45% | < 45% | < 45% | > 50 µM | MIC [10]: > 50 µM
H-KNQNLDDILNQLFQFINQLKNQLQKIKKKK-NH2 |  |  |  |  |  | > 50 µM | 
H-RRRRLKKILKKLFQFINQLDNQLQDIRQNR-NH2 | 6.9 µM |  |  |  |  |  | 
